CHRM4 PAM: potentiates acetylcholine response at human M4 receptor | P08173 | CHO-K1 hM4/Gqi5, Fluo-8 calcium fluorescence, ACh EC20; 0% = ACh EC20, 100% = maximal ACh | activation, % at 3 µM | 360,000 tested, 0.4% active | AID 624126;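 active = activation above its plate's cutoff, the mean activation of sample wells plus 3 SD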
Target sequence (P08173 whole entry, looked up): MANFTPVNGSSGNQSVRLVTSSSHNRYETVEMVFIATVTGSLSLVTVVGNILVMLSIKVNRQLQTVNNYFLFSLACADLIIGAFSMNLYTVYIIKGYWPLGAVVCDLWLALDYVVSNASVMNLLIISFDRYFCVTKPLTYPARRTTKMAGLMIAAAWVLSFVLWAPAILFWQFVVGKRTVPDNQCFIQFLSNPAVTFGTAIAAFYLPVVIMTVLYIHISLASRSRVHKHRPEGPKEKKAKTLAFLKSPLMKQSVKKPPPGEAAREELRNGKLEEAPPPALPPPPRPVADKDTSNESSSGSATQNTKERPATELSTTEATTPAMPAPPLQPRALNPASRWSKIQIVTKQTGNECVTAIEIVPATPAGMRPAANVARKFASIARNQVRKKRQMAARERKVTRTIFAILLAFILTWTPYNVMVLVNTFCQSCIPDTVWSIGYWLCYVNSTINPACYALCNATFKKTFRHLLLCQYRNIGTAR
M5 antag: antagonists of human muscarinic M5 receptor (CHRM5). AID 624040. inhibition, % at 3 µM. CHO-hM5 cells, Fluo-8 calcium fluorescence, ACh EC80. 360,000 tested, 0.59% active. P08912;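 active = inhibition above a per-plate cutoff, the mean of that plate's test compounds plus 3 SD, cut at about 27% in these data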;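 note: 0% = acetylcholine EC80 with DMSO and 100% = DMSO without agonist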
M4 ag: CHRM4 agonism in calcium assay. 360,000 tested, 0.14% active. CHO-K1 hM4/Gqi5, Fluo-8 calcium fluorescence; vehicle 0%, full acetylcholine response 100%. P08173. activation, % at 3 µM;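 active = activation above the run mean over all test wells plus 3 SD, cut at about 32% in these data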;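 note: peak over basal fluorescence ratio per well then scaled between controls; 0% = DMSO wells and 100% = acetylcholine at EC100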
CHRM4 antagonist: CHRM4 antagonism in calcium assay. 360,000 tested, 0.73% active. P08173. inhibition, % at 3 µM. CHO-hM4 cells, ACh EC80, Fluo-8 calcium fluorescence;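 active = inhibition above its plate's cutoff, the mean inhibition of sample wells plus 3 SD, cut at about 27% in these data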;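 note: 0% = acetylcholine EC80 with DMSO and 100% = DMSO without agonist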
M5 ag: agonists of human muscarinic M5 receptor (CHRM5). CHO-K1 hM5 cells, Fluo-8 calcium fluorescence; 0% DMSO wells, 100% maximal acetylcholine response. 360,000 tested, 0.19% active. activation, % at 3 µM. AID 624037;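 active = activation above the run's mean over test compounds plus 3 SD, cut at about 23% in these data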;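 note: signal is peak over basal fluorescence ratio across the kinetic read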
CHRM5 PAM: positive allosteric modulators of human muscarinic M5 receptor. 360,000 tested, 0.3% active. P08912. activation, % at 3 µM. CHO-K1 hM5, Fluo-8 calcium, ACh EC20 PAM; 0% = ACh EC20, 100% = ACh EC100;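 active = activation above the run cutoff, the mean activation of all test compounds plus 3 SD, cut at about 18% in these data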
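system = human M5 receptor in CHO-K1 cells | compound = one concentration, 3 µM final (nominal) | schedule = Post-acetylcholine fluorescence recording 140 s | signal = Fluo-8 calcium dye fluorescence, kinetic read | benchmarks = low control EC20 acetylcholine (0%), high control EC100 acetylcholine (100%) | repeats = singlicate, one well per test compound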
Starred values were filed as active, the others as inactive. The list is not random: actives were taken first. Their share in the collection is about 1.8%.

SMILES | CHRM4 PAM | M5 antag | M4 ag | CHRM4 antagonist | M5 ag | CHRM5 PAM
COC(=O)c1sccc1NC(=O)Nc1cc(C)cc(C)c1 | -4 | 29* | -2 | 16 | -6 | -10
COc1ccc(Oc2nnc(-c3ccccc3)cc2C#N)cc1 | 27* | 0 | 1 | 0 | -2 | 10
O=CN1CCCN(C(=O)CC2C(=O)NCCN2Cc2cccc(Oc3ccccc3)c2)CC1 (configuration not stated) | 1 | -3 | 2 | 4 | -3 | 7
N=c1c2c3c(sc2nc2n1CCCCC2)CCCCC3 | -24 | 7 | 4 | 29* | -6 | -12
c1ccc2c(c1)nnn2CNc1nccs1 | 22* | -6 | 1 | -8 | -1 | 3
COCC1CCN(Cc2c(C(=O)N3CCOCC3)nc3c(C)cccn23)C1 (configuration not stated) | 4 | 2 | 1 | -8 | 0 | -2
Cc1sc2ncnc(N3CCC(C(=O)Nc4ccc(OC(F)F)c(Cl)c4)CC3)c2c1C | 13 | 11 | 1 | -3 | 0 | -3
CC(C)CC1CCCCC1OC(=O)C[N+]1(C)CCCCC1 (configuration not stated) | -20 | 97* | 1 | 87* | -11 | -16
Cc1cc(C)c(-c2csc(NC(=O)c3cc([N+](=O)[O-])ccc3N3CCOCC3)n2)c(C)c1 | -18 | 23 | -1 | 36* | -10 | -20
COc1cc(/C=C(\C#N)C(=O)Nc2ccc3c(c2)OCCO3)ccc1O | -4 | 4 | 5 | -11 | 5 | -8
Cc1c(OC(C)C(=O)N2C[C@H]3C[C@@H](C2)c2cccc(=O)n2C3)ccc2c3c(c(=O)oc12)CCC3 (some centres not stated) | -6 | 4 | 1 | 5 | 3 | -6
Cc1nc(S(=O)(=O)N2CCN(C3c4ccccc4-c4ccccc43)CC2)cn1C | -4 | -11 | 6 | -12 | -6 | 4
CC(C)Oc1ccc(S(=O)(=O)N2CCOCC2)cc1NC(=O)c1ccc(N2CCCC2=O)cc1 | -5 | 28* | 4 | -1 | -5 | -12
CC(=O)C(=Cc1ccccc1)c1ccccc1 | 4 | -8 | -1 | 9 | -3 | -5
CN(C)c1ccc(C(=O)Nc2ccc(S(=O)(=O)Nc3nccs3)cc2)cc1 | 1 | -5 | 0 | 4 | 0 | 5
O=C(Cc1ccc(Br)cc1)Nc1cccc(-c2cn3c(n2)SCC3)c1 | -4 | -10 | 9 | -1 | 15 | 3
CC1CCN(CCCCOc2cccc(C(C)C)c2)CC1 | -19 | 21 | 5 | 34* | -8 | -21
Cc1ccc2c(c1)C(=O)C(=O)N2Cc1ccc(C(F)(F)F)cc1 | -3 | -1 | 32* | -5 | 44* | 7
Clc1cccc(C2CCN(Cc3nc(COc4ccccc4)no3)C2)c1 (configuration not stated) | -5 | 10 | 6 | -4 | -4 | -4
C[C@@]12C(=O)Nc3cc(F)ccc3C(=O)N1[C@H]1c3ccccc3OC[C@@H]1[C@@H]2c1ccccc1 | -21 | 12 | 4 | 73* | -3 | -36
Cc1[nH]c2ccccc2c1/C=N/NC(=O)c1cccc([N+](=O)[O-])c1 | 1 | 8 | 3 | 3 | -2 | -5
Cc1cccc(-c2nc(CS(=O)CC(=O)NCCc3ccc(Cl)cc3)c(C)o2)c1 (configuration not stated) | 3 | 18 | 4 | 1 | -3 | 1
CN(C)CCOc1ccc2c(c1)Sc1ccccc1CC2=O | -10 | 2 | 1 | 9 | 1 | 0
CCC(=O)Nn1cnc2c(c1=O)C1(CCCCC1)Cc1ccccc1-2 | 8 | -7 | 3 | 1 | -2 | 18*
Cc1ccc2nc(CCc3nc4ccc(C)cc4[nH]3)[nH]c2c1 | 14* | -1 | 1 | -1 | 3 | 5
SMILES | CHRM4 PAM | M5 antag | M4 ag | CHRM4 antagonist | M5 ag | CHRM5 PAM
CN(C)S(=O)(=O)c1cccc(NC(=O)c2ccc(COc3ccccc3)cc2)c1 | -18 | 27* | 24 | 22 | 8 | -22
Nc1c(C=C2C=CC(=O)C=C2)c(=O)nc2snc(SCc3ccccc3)n12 | -1 | -1 | 1 | 15 | 0 | 9
CN1C(=O)S/C(=C\c2ccc(-n3cncn3)cc2)C1=O | 4 | -13 | 2 | -5 | 4 | 21*
CN1CCC(=C2c3ccccc3Sc3ccccc32)CC1 | -18 | 99* | 10 | 99* | 0 | -19
On1ccccc1=S | 0 | 23 | 3 | 31* | 3 | -2
CN(C)CCC#CC(O)(c1ccccc1)c1ccccc1 | -15 | 38* | 1 | 32* | -9 | -19
O=S1(=O)Nc2c(ccc3cccnc23)-c2ccccc21 | -7 | 31* | 2 | 30* | 0 | -4
CCOc1ccccc1CNS(=O)(=O)c1ccc(-c2cnc(C3CC3)o2)cc1 | -11 | 28* | 19 | 28* | 3 | -16
C=CC[n+]1ccc(/C=C2\C=Cc3cc(C)ccc3N2CC)c2ccccc21 | -12 | 35* | 4 | 15 | 1 | -18
COc1ccccc1NC(=O)CN1C(=O)COc2ccc(C)cc21 | -2 | -2 | 5 | -2 | 7 | 0
COc1cc(C(=O)C(=O)N2CCN(c3ccccc3)CC2)cc2ccccc12 | 4 | -19 | 5 | -18 | 0 | 18*
COc1cc(C(CCN2CCCC(C)C2)c2c(OC)cc(OC)c3c2OC(=O)CC3c2ccc(N(C)C)cc2)cc(OC)c1OC (configuration not stated) | 10 | -2 | 3 | 3 | 2 | 22*
CCOC(=O)Nc1ccc2c(c1)N(C(=O)CCN1CCN(C)CC1)c1ccccc1S2 | -6 | -4 | 1 | 5 | -5 | -5
Cc1ccc(C(=O)NC(NC(=S)Nc2ccc(S(N)(=O)=O)cc2)C(Cl)(Cl)Cl)cc1 (configuration not stated) | 0 | 8 | 3 | 18 | -3 | -8
Cc1cc(C)c(S(=O)(=O)c2ccc(Cl)cc2)c(Cl)n1 | 13 | 6 | 1 | -2 | -2 | 1
Clc1ccc(-n2cccc2CN2CCc3c([nH]c4ccccc34)C2c2ccccn2)nc1 (configuration not stated) | -7 | 3 | 1 | -9 | -8 | 0
